Measured values published in the array DNA melting data of Ke et al. (doi:10.1101/2024.01.08.574731).

Assays:
[1] = folding enthalpy; higher = less favourable; fluorescence melt of hairpins on a sequencing array, two-state fit; settings: sodium 0.088 M
Outline: (§1)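 Melting temperature and folding enthalpy were obtained by bootstrapped two-state fitting. Fits used Cy3 fluorescence of library hairpins with annealed Cy3 and quencher oligos on a sequenced MiSeq flow cell, imaged in 50 mM Na-HEPES pH 8.0, 25 mM NaCl in 2.5 °C steps up to 60 °C and normalised to pre-quench Cy3 and control constructs. Four replicates were combined by inverse-variance weighting, and fitted temperatures were raised by 9.35 °C to match UV melts.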

[2] = melting temperature; fluorescence melt of hairpins on a sequencing array, two-state fit, raised by 9.35 °C to match UV melts; settings: sodium 0.088 M
Outline: as §1

Sequence | folding enthalpy [1] [kcal/mol] | Tm [2] [°C]
GAGCATGCGAAAGCACTC (((..(((....)))))) | -8.93 | 27
GGTGTGGGAAACCGTACC (((..((....))..))) | -24.1 | 36.8
GATCCCTTTGGGGATC ((((((....)))))) | -46 | 62.8
GTAAATGAAAATTTAC ((((((....)))))) | -26.1 | 37.2
GAAAACGAAAGTTTTC ((((((....)))))) | -37.9 | 55
GAGTCCGAAAGGACACTC ((((((....)))..))) | -12.5 | 54.4
GATAAACGAAAGTTCATC (((.(((....))).))) | -27.3 | 29.2
GACGTTCCGAAAGGAGTC (((..(((....)))))) | -17 | 36.6
GTCAAGCGAAAGCTGGAC (((.(((....))).))) | -29.4 | 62.4
GCGGCGGACCGC ((((....)))) | -22.6 | 54.9
GAATGGGGAAACCCATCC (.(((((....))))).) | -12.7 | 36.5
GACGATGGAAACACCGTC ((((.((....)).)))) | -29.6 | 45.4
CGCTCGGAAACGACGCG ((((((....))).))) | -34.6 | 51.1
GTCTGTGCGAAAGCAGAC (((..(((....)))))) | -19.5 | 46.4
GTCACAGGAAACTATGAC ((((.((....)).)))) | -20.1 | 32
GCCCCGCGAAAGCAGTGC ((.(.((....)).).)) | -11.8 | 34
GCCAAGCGAAAGCCTTGC ((.(.((....)).).)) | -13.6 | 33.9
GATCGGGAGTCCGATC ((((((....)))))) | -39.6 | 56.5
GAATCGGAAACGATTC ((((((....)))))) | -36.1 | 55.7
GTATACGGAAACGCATAC ((((.((....)).)))) | -28.2 | 37.3
GCGTAGGCACGC ((((....)))) | -14.1 | 60.8
GAACCACGAAAGTGTTC (((.(((....)))))) | -13.8 | 43.9
GATCACTACGTGATC ((((((...)))))) | -39.7 | 61.7
GATCAATTTGTTGATC ((((((....)))))) | -35.6 | 47.3

Sequence | folding enthalpy [1] [kcal/mol] | Tm [2] [°C]
GATCAAGAATTGATC ((((((...)))))) | -34.6 | 51.9
GCAATCGAAAGATTTGC ((((((....))).))) | -27.6 | 44.2
GTAAAGGGAAACCTTTGC (.(((((....))))).) | -28.4 | 37.5
GACGCCGAAAGGCTTGTC ((((((....)))..))) | -13.5 | 41.1
GTCCAGAAATGGAC (((((....))))) | -24.8 | 52.9
GATCAAGCGGTTGATC ((((((....)))))) | -38.1 | 46.5
GATCTTCGCTAAGATC ((((((....)))))) | -34.2 | 43
GCCCGGCGAAAGCGGTGC ((.(.((....)).).)) | -15.6 | 56.5
GTGACCGGAAACAGTCAC (((((.(....).))))) | -32.1 | 45.2
GTTACGCGAAAGCGGAAC (((.(((....))).))) | -26.8 | 67.5
GATCCACATATGGATC ((((((....)))))) | -41.2 | 50.6
GCGCCTGGAAACAGGCAC (.(((((....))))).) | -11.9 | 47.9
GTTTTTCGAAAGAAAAC (((.(((....)))))) | -21.4 | 35.8
GCGTTATGACGC ((((....)))) | -25 | 56.2
GCCATGGCGAAAGCCGGC (((..(((....)))))) | -16.2 | 62
GGAACTGGAAACGGTTCC (((((.(....).))))) | -34.9 | 51
GCTGGAGCGAAAGCTAGC (((..(((....)))))) | -16.6 | 49.9
GCTCGCGAAAGCGCTAGC ((((((....)))..))) | -11.9 | 42.6
CGTAGCCGGAAACGGACG (((..(((....)))))) | -8.93 | 31.7
GCTCACCGAAAGGTAAGC (((.(((....))).))) | -29.1 | 48.6
GGTGCCGAAAGGCGCACC ((((((....)))..))) | -11 | 53.2
GCGTCGGGAAACTGGCGC (((.(.(....).).))) | -37.1 | 53.2
GTAGATGGAAACATCCAC ((.((((....)))).)) | -16.9 | 30.4
GATCGAAGCTCGATC ((((((...)))))) | -36 | 49.9

Sequence | folding enthalpy [1] [kcal/mol] | Tm [2] [°C]
GCGATCATCGC ((((...)))) | -19.5 | 49.6
GATCTTACTAAGATC ((((((...)))))) | -34.4 | 42.6
GCGTTTAACGC ((((...)))) | -21.4 | 56.6
GCTCCGCGAAAGCCGAGC ((((.((....)).)))) | -34.5 | 58.4
GTAGAGCGAAAGCTGTAC (((.(((....))).))) | -25.2 | 50.9
GAGTTGGGAAACCAACCC (.(((((....))))).) | -13.8 | 40.5
GTAAGTGGAAACGCTTAC (((((.(....).))))) | -27.6 | 45.4
GAGATAGAAATATCTC ((((((....)))))) | -26.9 | 39
GTGGACCGAAAGGTGCAC (((.(((....))).))) | -24.7 | 67.3
GTAGGGGGAAACCCCCAC ((.((((....)))).)) | -12.6 | 43.5
GTGATCGGAAACGATTGC (..((((....))))..) | -22.1 | 40.5
GCTTGCGAAAGCAGGAGC ((((((....)))..))) | -14.3 | 51.4
GGTGTGGGAAACCATACC (((.(((....))).))) | -33.5 | 50.8
GAACAGCGAAAGCTTTC (((.(((....)))))) | -12.4 | 33.6
GGAGCCCGAAAGGGTCC (((.(((....)))))) | -18.9 | 59.9
GATCTTTCTTAAGATC ((((((....)))))) | -37.3 | 44.9
GATCGGGGTCCGATC ((((((...)))))) | -32.1 | 58.6
GTACTCGAAAGAGGGTAC ((((((....)))..))) | -14.2 | 33.7
GAGTTGCGAAAGCACTC (((.(((....)))))) | -21.7 | 53.9
GCCACCGAAAGGTCCGGC ((((((....)))..))) | -17 | 46.8
GCACTACGAAAGTATTGC (((.(((....))).))) | -31.2 | 45.9
GCATCGTCGAAAGACTGC (((..(((....)))))) | -15.8 | 36.8
GATCGATATTCGATC ((((((...)))))) | -30.3 | 52.6
GATCTAGTGGTAGATC ((((((....)))))) | -28 | 38

Sequence | folding enthalpy [1] [kcal/mol] | Tm [2] [°C]
GCGTATCGAAAGATTCGC (((.(((....))).))) | -42.7 | 53.9
GCCGGAACGAAAGTTGGC (((..(((....)))))) | -24.3 | 47.4
GTACTAGGAAACTAGTAC (((((((....))))))) | -40.1 | 52.3
GATCGGTACACCGATC ((((((....)))))) | -40.4 | 62.2
GATCGCGAAAGCGTATC ((((((....))).))) | -15.5 | 51.8
GATGCCGCGAAAGCGATC (((..(((....)))))) | -7.36 | 28
GCGAGGCGAAAGCCCCGC (((.(((....))).))) | -26.6 | 68.5
GCTATAGGAAACCATAGC (((((.(....).))))) | -29.8 | 35.6
GTTCCTGGAAACAGGAGC (.(((((....))))).) | -23.4 | 48.3
GAGTGAGGAAACTCACTC (((((((....))))))) | -40.6 | 61.6
GGGGTCGAAAGACACCCC ((((((....)))..))) | -12.6 | 61.8
CGGAGCGGAAACGCCCG (((.(((....)))))) | -30.6 | 55.6
GATCCATAAGTGGATC ((((((....)))))) | -39.2 | 51.9
CGAACGGAAACGTAATCG ((((((....)))..))) | -8.82 | 24.5
GTTTTGGGAAACTAAAGC (.(((.(....).))).) | -16.3 | 27.3
GATCCTAATAAGGATC ((((((....)))))) | -40.1 | 50.8
GGACCCGGAAACGGGTTC (.(((((....))))).) | -25.6 | 59.4
GATCAGTCCTCTGATC ((((((....)))))) | -39.7 | 51.1
GACGGCGAAAGCCAAGTC ((((((....)))..))) | -18.5 | 49
GGCCACCGAAAGGTGCC (((.(((....)))))) | -15.8 | 60.8
GTATACGAAAGTATTAC ((((((....))).))) | -13.9 | 32.8
